Measurements published in article PMC2555998 (The Journal of Biological Chemistry, 2008).
Where no end group is shown, it is not given here.

Tests used:
CaM = CaM (Homo sapiens, UniProt P0DP23); assay: Ca^2+ dissociation kinetics of CaM complexes with Cx32 peptides; assay type: binding; settings: for relative amplitude A1 (EF1) / relative amplitude A2 (EF2) / relative amplitude A3 (EF3) / relative amplitude A4 (EF4): Table 3, CaM + C-terminal peptide, n = 3 (208-226), 2 (208-227)
Summary of the method: (§1)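 Human liver wild-type CaM and the EF-hand mutants CaM12 (D22A/D58A) and CaM34 (D95A/D131A) were expressed in E. coli and HPLC-purified, EGTA-free. In stopped flow, 90 µM quin 2 with no added Ca2+ was mixed with 3 µM CaM or CaM·peptide in 50 µM Ca2+ buffer (mixing-chamber concentrations). Buffer was 50 mM K+-PIPES pH 7.0, 100 mM KCl, 2 mM MgCl2.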

CaM12 (D22A/D58A CaM) = CaM12 (D22A/D58A CaM) (Homo sapiens, UniProt P0DP23, D23A/D59A); assay: Ca^2+ dissociation kinetics of CaM12 complexes with Cx32 peptides; assay type: binding; settings: n = 1; for k4 (EF4, C-terminal CaM lobe) / relative amplitude A3 (EF3) / relative amplitude A4 (EF4): Table 3, CaM12 + C-terminal peptide; for k4 (EF4, C-terminal CaM lobe): 21 °C
Summary of the method: as §1

CaM34 (D95A/D131A CaM) = CaM34 (D95A/D131A CaM) (Homo sapiens, UniProt P0DP23, D132A/D96A); assay: Ca^2+ dissociation kinetics of CaM34 complexes with Cx32 peptides; assay type: binding; settings: Table 3, CaM34 + C-terminal peptide, n = 2; for k2 (EF2, N-terminal CaM lobe): 10 μM peptide, 21 °C, mean ± S.D.
TA-CaM = settings: cited from earlier work
DA-CaM [1] = biological target: T1, DA-CaM (Homo sapiens, UniProt P0DP23, T111C/T35C); assay: Conformation of CaM in peptide complexes: donor quenching of DA-CaM; assay type: binding; settings: 433 nM DA-CaM, 0.5 mM CaCl2; further addition of 4.4 μM peptide
Summary of the method: (§2)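 DA-CaM was made from T34C/T110C CaM randomly labeled with IAEDANS (donor) and DDP (quencher), then HPLC-fractionated into lobe-specific labeled species. Equilibrium titration used increasing peptide concentrations on a spectrofluorimeter. Donor quenching indicated CaM compactness in the complex, and Kd came from fitting the binding data.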

AEDANS-T34C/T110C-CaM = AEDANS-T34C/T110C-CaM (Homo sapiens, UniProt P0DP23, T111C/T35C); assay: Equilibrium fluorescence titration of AEDANS-T34C/T110C-CaM with Cx32 208–226; assay type: binding
DA-CaM [2] = biological target: T1, DA-CaM; assay: Equilibrium fluorescence titration of DA-CaM with Cx32 1–19; assay type: binding
Summary of the method: as §2

[3] = Ca^2+ dissociation kinetics of CaM and mutant CaMs without peptide; assay type: binding; settings: no peptide; calibration of ΔRF per site
Summary of the method: as §1

[4] = cited from earlier work

| Substance | relative amplitude A1 (EF1) (CaM) | relative amplitude A2 (EF2) (CaM) | relative amplitude A3 (EF3) (CaM) | relative amplitude A4 (EF4) (CaM) | k4 (EF4, C-terminal CaM lobe) (CaM12 (D22A/D58A CaM); 10 μM peptide) [s⁻¹] | relative amplitude A3 (EF3) (CaM12 (D22A/D58A CaM)) | relative amplitude A4 (EF4) (CaM12 (D22A/D58A CaM)) | k2 (EF2, N-terminal CaM lobe) (CaM34 (D95A/D131A CaM)) [s⁻¹] | further results |
| --- | --- | --- | --- | --- | --- | --- | --- | --- | --- |
| Ac-EVVYLIIRACARRAQRRSNP-NH2 [Cx32 208–227] | 0.5 | 1.5 | 1 | 1 | 3.1 ± 0.1 | 0.5 | 1 | 169 ± 5.6 | involvement of the N-lobe EF hand binding (CaM; CaM complex, 10 μM peptide): 50%; relative affinity for CaM, in words (CaM; compared with 208–226 peptide): higher affinity for CaM than the 208–226 peptide; rate constant for both C-lobe EF hands of CaM12·peptide complex (CaM12 (D22A/D58A CaM); 10 μM peptide): 3.1 ± 0.1 s^–1; relative amplitude A1 (EF1) (CaM34 (D95A/D131A CaM)): 0.5; relative amplitude A2 (EF2) (CaM34 (D95A/D131A CaM)): 1 |
| Cx32 1–21: peptide, consisting of residues 1–21, which represents the N-terminal tail CaM-binding domain of Cx32 |  |  |  |  |  |  |  |  | Kd (TA-CaM; TA-CaM (Lys75-modified fluorescent CaM), Ca^2+-dependent): 0.027 µM |
| Cx32 216–230: peptide representing residues 216–230 of the Cx32 C-terminal tail (ACARRAQRRSNPPSR; UniProt P08034 216-230, looked up, fragment) |  |  |  |  |  |  |  |  | relative affinity for CaM, in words (TA-CaM; compared with 208–226 peptide): higher affinity than the 208–226 peptide |
| EVVYLIIRACARRAQRRSN [Cx32 208–226] | 1 | 1 | 1 | 1 | 1.6 ± 0.1 | 1 | 1 | 173 ± 0.4 | donor AEDANS fluorescence on increasing the peptide concentration (DA-CaM [1]): a blue shift was seen in the donor AEDANS fluorescence; Kd (AEDANS-T34C/T110C-CaM): 3.45 ± 1.09 µM; increase in fluorescence on peptide binding (fold) (AEDANS-T34C/T110C-CaM; donor-only labeled probe AEDANS-T34C/T110C-CaM): 2.5 fold |
| MNWTGLYTLLSGVNRHSTA [Cx32 1–19] |  |  |  |  |  |  |  |  | Kd (DA-CaM [2]): 1.14 ± 0.1 µM |
| calmodulin [CaM] |  |  |  |  |  |  |  |  | ΔRF of two measurable (C-lobe) sites [3]: 0.08; higher Ca^2+ affinity of the C-terminal lobe of apo CaM (fold) ([4]; Ca^2+-free (apo) CaM, C-lobe vs N-lobe): about 5 fold; Ca^2+ dissociation from the two N-terminal lobe sites, estimated ([4]; no peptide): ~1000 s^–1 |
